Measurements: ChEMBL document CHEMBL3576810, “Pentacyclic antibiotics from a tidal mud flat-derived actinomycete” (J Nat Prod, 2015)
≈ marks a conversion by molar mass, not a printed value. Calls of active or inactive are those of the source. The calls are words filed in the database; no cut-off is given here.

Assays:
[1] = Inhibition of Staphylococcus aureus ATCC 6538p sortase A delta24 mutant using H2N-Abz-LPXTG-Dap(Dnp)-NH2 fluorescent substrate incubated for 1 hr by fluorescence based assay
How it was run: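 Recombinant SrtAΔ24 (24 μg), srtA gene from S. aureus ATCC 6538p. Buffer 50 mM Tris-HCl, 150 mM NaCl, pH 7.5, 5 mM CaCl2, with 1 μg Abz-LPXTG-Dap(Dnp) peptide, 1 mM pentaglycine and compound at several concentrations (0.5% DMSO final). 1 h at 37 °C. Fluorescence read at excitation 317 nm, emission 420 nm. p-Hydroxymercuribenzoic acid positive control.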

[2] = Cytotoxicity against human SNU638 cells after 72 hrs by sulforhodamine B assay; format: functional, cell-based; details: SNU-638, 72 h
How it was run: (§1)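 Cells seeded at 3 × 10^4 cells/mL and exposed to a range of compound concentrations at 37 °C, 5% CO2, for 72 h. Fixed with 10% TCA for 1 h, stained with 0.4% SRB in 1% acetic acid, dye dissolved in 10 mM Tris pH 10.0. Survival expressed relative to solvent control; IC50 by nonlinear regression. Etoposide positive control.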

Proteus hauseri = assay: Antibacterial activity against Proteus hauseri NBRC 3851 incubated for 12 hrs at 37 degC; format: functional; details: NBRC 3851, 12 h
How it was run: (§2)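 Bacteria grown overnight in LB broth at 37 °C, centrifuged and washed twice in sterile water. DMSO compound stocks serially 2-fold diluted in Plate Count Broth over 50 to 0.8 μg/mL. Inoculum 5 × 10^5 cfu/mL final, 12 h at 37 °C. MIC taken as lowest concentration with no visible growth. Ampicillin reference.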

Trichophyton rubrum = assay: Antifungal activity against Trichophyton rubrum NBRC 9185; format: functional, organism-based
How it was run: (§3)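 Fungi grown on potato dextrose agar for 2 weeks at 28 °C. Spores harvested, washed twice and suspended at 5 × 10^5 spores/mL, then diluted into potato dextrose broth (5 × 10^4 cells/mL) with test compound in DMSO (0.5% final). DMSO solvent control; amphotericin B positive control.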

A549 = assay: Cytotoxicity against human A549 cells after 72 hrs by sulforhodamine B assay; format: functional, cell-based; details: A549, 72 h; how it was run: as §1
Bacillus subtilis = assay: Antibacterial activity against Bacillus subtilis ATCC 6633 incubated for 12 hrs at 37 degC; format: functional; details: ATCC 6633, 12 h; how it was run: as §2
Staphylococcus aureus = assay: Antibacterial activity against Staphylococcus aureus ATCC 25923 incubated for 12 hrs at 37 degC; format: functional; details: ATCC 25923, 12 h; how it was run: as §2
[3] = test system: Trichophyton mentagrophytes; assay: Antifungal activity against Trichophyton mentagrophytes IFM 40996; format: functional, organism-based; how it was run: as §3
Aspergillus fumigatus = assay: Antifungal activity against Aspergillus fumigatus HIC 6094; format: functional; how it was run: as §3
Kocuria rhizophila = assay: Antibacterial activity against Kocuria rhizophila NBRC 12708 incubated for 12 hrs at 37 degC; format: functional; details: NBRC 12708, 12 h; how it was run: as §2
[4] = Cytotoxicity against human SKHEP1 cells after 72 hrs by sulforhodamine B assay; format: functional, cell-based; details: SK-HEP1, 72 h; how it was run: as §1
HCT-116 = assay: Cytotoxicity against human HCT116 cells after 72 hrs by sulforhodamine B assay; format: functional, cell-based; details: HCT-116, 72 h; how it was run: as §1
Candida albicans = assay: Antifungal activity against Candida albicans ATCC 10231; format: functional
How it was run: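 C. albicans grown in YPD medium for 48 h at 28 °C, centrifuged and washed twice with sterile water. Cells (5 × 10^4 cells/mL) in potato dextrose broth with test compound in DMSO (0.5% final). DMSO solvent control; amphotericin B positive control.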

K562 = assay: Cytotoxicity against human K562 cells after 72 hrs by sulforhodamine B assay; format: functional, cell-based; details: K562, 72 h; how it was run: as §1
MDA-MB-231 = assay: Cytotoxicity against human MDA-MB-231 cells after 72 hrs by sulforhodamine B assay; format: functional, cell-based; details: MDA-MB-231, 72 h; how it was run: as §1
Salmonella enterica = assay: Antibacterial activity against Salmonella enterica ATCC 14028 incubated for 12 hrs at 37 degC; format: functional; details: ATCC 14028, 12 h; how it was run: as §2

Compound	IC50 [1]	IC50 [2]	MIC (Proteus hauseri)	MIC (Trichophyton rubrum)	IC50 (A549)	MIC (Bacillus subtilis)	MIC (Staphylococcus aureus)	MIC [3]	MIC (Aspergillus fumigatus)	MIC (Kocuria rhizophila)	IC50 [4]	IC50 (HCT-116)	MIC (Candida albicans)	IC50 (K562)	IC50 (MDA-MB-231)	MIC (Salmonella enterica)
Para-Hydroxymercuribenzoic acid	104000 nM	–	–	–	–	–	–	–	–	–	–	–	–	–	–	–
CC(=O)Cc1cc(O)c2c(c1)CCc1c-2cc2c(c1O)C(=O)c1c(O)cc(O)cc1C2=O	–	> 100000 nM	> 100 µg/mL	inactive	> 100000 nM	> 100 µg/mL	> 100 µg/mL	inactive	inactive	> 100 µg/mL	> 100000 nM	> 100000 nM	inactive	18300 nM	> 100000 nM	> 100 µg/mL
CC1(C)S[C@@H]2[C@H](NC(=O)[C@H](N)c3ccccc3)C(=O)N2[C@H]1C(=O)O [AMPICILLIN]	–	–	< 0.6 µM	–	–	1.1 µM	4.5 µM	–	–	0.6 µM	–	–	–	–	–	4.5 µM
COc1ccc2oc3c(O)c4c(c(O)c3c(=O)c2c1O)-c1c(cc(CC(C)=O)c(C(=O)N[C@@](C)(CO)C(=O)O)c1O)CC4	43200 nM	800 nM	21.1 µM	–	1700 nM	0.7 µM	10.5 µM	–	84.3 µM (≈ 50 µg/mL)	10.5 µM	1900 nM	900 nM	21.1 µM (≈ 12.5 µg/mL)	> 100000 nM	1200 nM	0.7 µM
COc1cc([C@@H]2c3cc4c(cc3[C@@H](O[C@@H]3O[C@@H]5CO[C@@H](C)O[C@H]5[C@H](O)[C@H]3O)[C@H]3COC(=O)[C@H]23)OCO4)cc(OC)c1O [ETOPOSIDE]	–	500 nM	–	–	800 nM	–	–	–	–	–	1100 nM	1900 nM	–	3100 nM	10600 nM	–
